From ChEMBL document CHEMBL3853323, “Small Antimicrobial Agents Based on Acylated Reduced Amide Scaffold” (J Med Chem, 2016)
Values after ≈ are worked out from the molar mass of the structure shown. Active and inactive are the calls of the source. No cut-off for these calls is given here.

How the values were obtained:
[1] = Cytotoxicity against human HK2 cells assessed as cell viability after 24 hrs by MTT assay; type: toxicity, cell-based, HK-2
Outline: (§1)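 Cells seeded at 5×10^4 per well and left 12 h, then exposed 24 h to compound at 100, 50, 25, 12.5 or 6.25 μg/mL diluted in medium. Medium replaced, MTT added for 4 h, solubilized 12 h at 37 °C, A550 read; viability % = (A − Ablank)/(Acontrol − Ablank) × 100. Run at least three times.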

Escherichia coli [2] = assay: Antibacterial activity against Escherichia coli ATCC 25922 after 16 to 20 hrs by two fold serial dilution method; type: functional
Outline: (§2)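 MIC as lowest concentration giving complete inhibition of growth after 20 h; at least three independent experiments, each in duplicate.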

[3] = Hemolytic activity in human RBC after 1 hr; type: ADME, cell-based, Erythrocyte; details: human red blood cells
Outline: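 Fresh K2EDTA human RBCs, PBS-washed, as 5% v/v suspension mixed 1:1 with compound dilutions, 37 °C for 1 h. Supernatant after centrifugation diluted in PBS, A540 read. % hemolysis relative to 2% Triton X-100 (positive) and PBS (negative). At least three runs, each in duplicate.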

Klebsiella pneumoniae = assay: Antibacterial activity against Klebsiella pneumoniae ATCC 13383 after 16 to 20 hrs by two fold serial dilution method; type: functional; outline: as §2
[4] = tested on: Staphylococcus epidermidis; assay: Antibacterial activity against methicillin-resistant Staphylococcus epidermidis RP62A after 16 to 20 hrs by two fold serial dilution method; type: functional
Outline: (§3)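 Broth MIC: the lowest concentration giving complete growth inhibition after 20 h. Run at least three times, in duplicate each time.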

Staphylococcus aureus [5] = assay: Antibacterial activity against methicillin-resistant Staphylococcus aureus ATCC 33591 after 16 to 20 hrs by two fold serial dilution method; type: functional; outline: as §3
[6] = Cytotoxicity against human K562 cells assessed as cell viability after 24 hrs by MTT assay; type: toxicity, cell-based; outline: as §1
Enterococcus faecalis = assay: Antibacterial activity against vancomycin resistant Enterococcus faecalis ATCC 700802 after 16 to 20 hrs by two fold serial dilution method; type: functional; outline: as §3
Pseudomonas aeruginosa = assay: Antibacterial activity against Pseudomonas aeruginosa ATCC 27853 after 16 to 20 hrs by two fold serial dilution method; type: functional; outline: as §2
Acinetobacter baumannii [7] = assay: Inhibition of biofilm formation in Acinetobacter baumannii at 0.6 ug/ml incubated overnight by crystal violet staining based assay; type: functional
Outline: (§4)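 Overnight culture diluted 1:100 into 10% MHII broth, incubated with compound overnight at 37 °C. Growth read at OD600, then biomass stained with crystal violet; CV OD divided by growth OD and normalized to untreated control. Triplicate, mean ± STDEV.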

[8] = Selectivity ratio of IC50 for human HK2 cells to MIC for methicillin-resistant Staphylococcus aureus ATCC 33591; type: ADME, cell-based
[9] = Selectivity ratio of IC50 for human K562 cells to MIC for methicillin-resistant Staphylococcus aureus ATCC 33591; type: ADME, cell-based
Staphylococcus aureus [10] = assay: Bactericidal activity against methicillin-resistant Staphylococcus aureus ATCC 33591 at 25 to 50 ug/ml for 10 mins to 2 hrs by time kill assay; type: functional
Outline: (§5)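 MRSA grown to mid-log in TSB was diluted to 10^6 CFU/mL. […] Samples were diluted 10^2–10^4-fold and plated on TSB agar. CFU were counted after overnight incubation at 37 °C and plotted against time.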

Staphylococcus aureus [11] = assay: Antibacterial activity against methicillin-resistant Staphylococcus aureus induced ventilator-associated pneumonia bearing Wistar rat model assessed as reduction in lung infiltrated proinflammatory cells at 10 mg/kg, iv measured after 1 to 3 days by hematoxylin and eosin staining based light microscopy; type: functional, organism-based
Outline: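 Male Wistar rats (6‒8 weeks, ~200 g) were fasted at least 12 h and given urethane 1 g/kg i.p. Pneumonia was induced by slow intratracheal injection of 100 μL PBS with 2×10^5 CFU/mL MRSA under mechanical ventilation. Compound was given at 10 mg/kg i.v. via tail vein. H&E-stained lung sections were scored for neutrophil infiltration and alveolar integrity over time, five random sections each.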

Staphylococcus aureus [12] = assay: Antibacterial activity against methicillin-resistant Staphylococcus aureus ATCC 33591 at 0.5 times MIC after 14 passages; type: functional
Outline: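 Resistance passaging: the starting MIC was measured as in the MIC assay. Bacteria from the 1/2 MIC well seeded the next day's assay. Repeated daily for 14 passages.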

Staphylococcus aureus [13] = assay: Bactericidal activity against methicillin-resistant Staphylococcus aureus ATCC 33591 assessed as disruption of bacterial membrane at 25 ug/ml after 2 hrs by DAPI staining based fluorescence microscopy; type: functional
Outline: (§6)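 Mid-log MRSA was exposed to compound at 37 °C for 2 h, pelleted and washed three times in PBS. Cells were stained sequentially with PI (5 µg/mL) and DAPI (10 µg/mL), 15 min each on ice in the dark. Imaged with a 100× oil objective; DAPI channel 460 nm, PI channel 620 nm.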

Staphylococcus aureus [14] = assay: Bactericidal activity against methicillin-resistant Staphylococcus aureus ATCC 33591 assessed as disruption of bacterial membrane at 25 ug/ml after 2 hrs by propidium iodide staining based fluorescence microscopy; type: functional; outline: as §6
Rattus norvegicus = assay: Antiinflammatory activity in methicillin-resistant Staphylococcus aureus induced ventilator-associated pneumonia bearing Wistar rat model assessed as reduction in TNF-alpha levels in bronchoalveolar lavage fluid at 10 mg/kg, iv measured after 1 to 3 days by ELISA; type: functional, organism-based
Outline: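 Same MRSA pneumonia rat model with 10 mg/kg i.v. tail-vein dosing. Rats were sacrificed and exsanguinated. Lungs were lavaged through a tracheal needle with 1 mL sterile PBS for six cycles. Specimens were homogenized and TNF-α was measured by ELISA.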

Acinetobacter baumannii [15] = assay: Inhibition of biofilm formation in Acinetobacter baumannii at 2 ug/ml incubated overnight by crystal violet staining based assay; type: functional; outline: as §4
Staphylococcus aureus [16] = assay: Bactericidal activity against methicillin-resistant Staphylococcus aureus ATCC 33591 for 10 mins to 2 hrs by time kill assay; type: functional; outline: as §5
Escherichia coli [17] = assay: Inhibition of biofilm formation in Escherichia coli ATCC 25922 at 2 ug/ml incubated overnight by crystal violet staining based assay; type: functional; outline: as §4
Escherichia coli [18] = assay: Inhibition of biofilm formation in Escherichia coli ATCC 25922 at 0.6 ug/ml incubated overnight by crystal violet staining based assay; type: functional; outline: as §4
[19] = Cytotoxicity against human K562 cells assessed as cell viability at 25 ug/ml after 24 hrs by MTT assay; type: toxicity, cell-based; details: k562, 24 h; outline: as §1
[20] = Cytotoxicity against human HK2 cells assessed as cell viability at 25 ug/ml after 24 hrs by MTT assay; type: toxicity, cell-based; details: hk-2, 24 h; outline: as §1

Compound | IC50 at 24 h [1] | MIC (Escherichia coli [2]) | HC50 at 1 h [3] | MIC (Klebsiella pneumoniae) | MIC [4] | MIC (Staphylococcus aureus [5]) | IC50 at 24 h [6] | MIC (Enterococcus faecalis) | MIC (Pseudomonas aeruginosa) | Activity (Staphylococcus aureus [10]) | Activity (Staphylococcus aureus [12]) | Activity (Staphylococcus aureus [13]) | Activity (Staphylococcus aureus [14]) | Activity (Staphylococcus aureus [16]) | Activity [19] | Activity [20] | other results
N=C(N)NCCC[C@H](N)C(=O)N[C@@H](Cc1ccccc1)CN(CC(=O)NCc1cccc2ccccc12)C(=O)c1ccc2ccccc2c1 | > 100 µg/mL | 50 µg/mL (≈ 76 µM) | 300 µg/mL | 25 µg/mL (≈ 38 µM) | 12.5 µg/mL (≈ 19 µM) | 25 µg/mL (≈ 38 µM) | > 100 µg/mL | 25 µg/mL (≈ 38 µM) | 25 µg/mL (≈ 38 µM) | – | – | – | – | – | – | – | –
NCCCC[C@H](N)C(=O)N[C@@H](Cc1ccccc1)CN(CC(=O)NCC12CC3CC(CC(C3)C1)C2)C(=O)CC12CC3CC(CC(C3)C1)C2 | 86.3 µg/mL (≈ 131 µM) | 3.12 µg/mL (≈ 4.73 µM) | 85 µg/mL | 6.25 µg/mL (≈ 9.47 µM) | 3.12 µg/mL (≈ 4.73 µM) | 1.56 µg/mL (≈ 2.36 µM) | 83.2 µg/mL (≈ 126 µM) | 6.25 µg/mL (≈ 9.47 µM) | 6.25 µg/mL (≈ 9.47 µM) | Active | Active | Active | Active | Dose-dependent effect | – | – | inhibition at 0.6 µg/mL (Acinetobacter baumannii [7]): > 50%; selectivity ratio [8]: > 50; selectivity ratio [9]: > 50; Activity (Staphylococcus aureus [11]): Active; Activity (Rattus norvegicus): Active; inhibition (Acinetobacter baumannii [15]): Active; inhibition (Escherichia coli [17]): Active; inhibition at 0.6 µg/mL (Escherichia coli [18]): > 50%
CC(C)(C)c1ccc(CNC(=O)CN(C[C@H](Cc2ccccc2)NC(=O)[C@@H](N)CCCCN)C(=O)CC23CC4CC(CC(C4)C2)C3)cc1 | – | 6.25 µg/mL (≈ 9.5 µM) | 120 µg/mL | 6.25 µg/mL (≈ 9.5 µM) | 3.12 µg/mL (≈ 4.74 µM) | 6.25 µg/mL (≈ 9.5 µM) | – | 6.25 µg/mL (≈ 9.5 µM) | 6.25 µg/mL (≈ 9.5 µM) | – | – | – | – | – | Non-Toxic | Non-Toxic | –
NCCCC[C@H](NC(=O)[C@@H](N)CCCN)C(=O)N[C@@H](Cc1ccccc1)CN(CC(=O)NCC12CC3CC(CC(C3)C1)C2)C(=O)CC12CC3CC(CC(C3)C1)C2 | – | 6.25 µg/mL (≈ 8.07 µM) | 200 µg/mL | > 25 µg/mL | 3.12 µg/mL (≈ 4.03 µM) | 3.12 µg/mL (≈ 4.03 µM) | – | 6.25 µg/mL (≈ 8.07 µM) | 6.25 µg/mL (≈ 8.07 µM) | – | – | – | – | – | Non-Toxic | Non-Toxic | –
NCCCC[C@H](NC(=O)[C@@H](N)CCCCN)C(=O)N[C@@H](Cc1ccccc1)CN(CC(=O)NCC12CC3CC(CC(C3)C1)C2)C(=O)CC12CC3CC(CC(C3)C1)C2 | – | 6.25 µg/mL (≈ 7.93 µM) | 280 µg/mL | > 25 µg/mL | 3.12 µg/mL (≈ 3.96 µM) | 1.56 µg/mL (≈ 1.98 µM) | – | 6.25 µg/mL (≈ 7.93 µM) | 6.25 µg/mL (≈ 7.93 µM) | Active | Active | Active | Active | Dose-dependent effect | Non-Toxic | Non-Toxic | –
NCCCC[C@H](N)C(=O)N[C@@H](Cc1ccccc1)CN(CC(=O)N(Cc1ccccc1)Cc1ccccc1)C(=O)CC12CC3CC(CC(C3)C1)C2 | – | 6.25 µg/mL (≈ 9.03 µM) | 180 µg/mL | 12.5 µg/mL (≈ 18.1 µM) | 6.25 µg/mL (≈ 9.03 µM) | 6.25 µg/mL (≈ 9.03 µM) | – | 6.25 µg/mL (≈ 9.03 µM) | 25 µg/mL (≈ 36.1 µM) | – | – | – | – | – | Non-Toxic | Non-Toxic | –
